Measurements reported in ChEMBL document CHEMBL1125742, “(2S)-1-(arylacetyl)-2-(aminomethyl)piperidine derivatives: novel, highly selective kappa opioid analgesics” (J Med Chem, 1991).

How the values were obtained:
[1] = tested on: Mus musculus; assay: Antinociceptive activity in mouse tail flick test following s.c. administration.; format: functional
How it was run: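 Mouse tail flick test, D'Amour and Smith procedure as modified by Ling et al., with compound given subcutaneously. ED50 in mg/kg with 95% confidence limits, derived by Finney probit analysis.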

[2] = target: T1, Mu-type opioid receptor (Cavia porcellus, UniProt P97266); assay: Displacement of [3H]DAGO from mu opioid receptors in guinea pig brain (minus cerebellum).; format: tissue-based
T1 sequence (P97266 whole entry): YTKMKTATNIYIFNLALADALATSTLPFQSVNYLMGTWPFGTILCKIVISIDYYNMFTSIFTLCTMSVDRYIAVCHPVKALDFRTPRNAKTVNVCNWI
How it was run: (§1)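 μ sites in fresh guinea pig brain homogenate (minus cerebellum) were labelled with [3H]DAGO for 40 min at 25 °C. Samples were filtered on GF/C, washed with ice-cold Tris buffer, and bound radioactivity counted. Nonspecific binding was set with 10^-6 M naloxone. Ki by Cheng–Prusoff, as the mean of triplicate curves (n = 3 experiments).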

[3] = target: T2, Kappa-type opioid receptor (Cavia porcellus, UniProt P41144); assay: Displacement of [3H]U-69593 from kappa opioid receptors in guine pig brain (minus cerebellum).; format: tissue-based
T2 sequence (P41144 whole entry): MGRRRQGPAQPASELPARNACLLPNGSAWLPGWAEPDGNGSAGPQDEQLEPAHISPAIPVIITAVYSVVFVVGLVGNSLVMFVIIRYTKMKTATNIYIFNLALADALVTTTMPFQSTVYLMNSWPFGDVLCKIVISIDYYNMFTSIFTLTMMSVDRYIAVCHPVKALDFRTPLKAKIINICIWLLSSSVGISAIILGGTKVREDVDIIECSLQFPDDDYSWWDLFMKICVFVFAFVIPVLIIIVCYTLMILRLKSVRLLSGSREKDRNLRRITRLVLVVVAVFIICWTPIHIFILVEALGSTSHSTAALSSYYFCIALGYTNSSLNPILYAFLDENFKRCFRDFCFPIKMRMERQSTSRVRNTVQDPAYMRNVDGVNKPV

[4] = tested on: Mus musculus; assay: Compound was evaluated for its antinociceptive activity in the mouse tail flick (MTF) test following subcutaneous administration of 10 mg/kg; format: functional
How it was run: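 Mouse tail flick test, D'Amour and Smith procedure as modified by Ling et al. A single 10 mg/kg subcutaneous dose was given and the result recorded as % protection.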

[5] = target: T2, Kappa-type opioid receptor; assay: Compound was evaluated for its binding affinity against Opioid receptor kappa 1 subtype in guinea pig brain (minus cerebellum) using [3H]U-69593 as radioligand.; format: tissue-based
How it was run: (§2)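 Fresh guinea pig brain homogenate (cerebellum removed) incubated with κ-selective [3H]U-69593 and competitor for 50 min at 25 °C. Samples were filtered on GF/C, washed and counted by liquid scintillation. Nonspecific binding was set with 10^-6 M naloxone. Ki from Cheng–Prusoff, as the mean of triplicate concentration–response curves (n = 3 experiments).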

[6] = target: T1, Mu-type opioid receptor; assay: Compound was evaluated for its binding affinity against Opioid receptor mu 1 subtype in guinea pig brain (minus cerebellum) using [3H]-DAGO as radioligand.; format: tissue-based; how it was run: as §1
[7] = target: T2, Kappa-type opioid receptor; assay: Compound was evaluated for its binding affinity against Opioid receptor kappa 1 subtype in guinea pig brain (minus cerebellum). using [3H]U-69593 as radioligand.; format: tissue-based; how it was run: as §2
[8] = target: T1, Mu-type opioid receptor; assay: Compound was evaluated for its binding affinity against opioid receptor mu subtype in guinea pig brain (minus cerebellum) using [3H]DAGO as radioligand.; format: tissue-based; how it was run: as §1
[9] = tested on: Mus musculus; assay: Compound was evaluated for its antinociceptive activity in the mouse tail flick (MTF) test following peroral administration; format: functional; settings: po
How it was run: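 Mouse tail flick test, D'Amour and Smith procedure as modified by Ling et al., with oral (po) dosing. ED50 in mg/kg with 95% confidence limits, derived by Finney probit analysis.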

[10] = Mus musculus, Tail, sc, read-out: ED50

Row | Compound | ED50 [1, 10] | Ki [2] | Ki [3] | other results
1 | O=C(Cc1cccc([N+](=O)[O-])c1)N1CCCCC1CN1CCCC1 (configuration not stated) | 0.86 mg/kg |  |  | 
2 | Cc1ccc(CC(=O)N2CCCCC2CN2CCCC2)cc1C (configuration not stated) | 2.89 mg/kg | 5310 nM | 1.83 nM | 
3 | O=C(Cc1ccccc1C(F)(F)F)N1CCCCC1CN1CCCC1 (configuration not stated) |  | > 10000 nM | 8.54 nM | Protection [4]: 60%
4 | O=C(Cc1ccc(Cl)c(Cl)c1)N1CCCCC1CN1CCCCC1 (configuration not stated) | 0.19 mg/kg |  |  | Ki [5]: 0.48 nM; Ki [6]: 4810 nM
5 | O=C(Cc1ccc(Cl)c(Cl)c1)N1CCCCC1CN1CCCC1 (configuration not stated) | 0.09 mg/kg |  |  | Ki [7]: 0.53 nM; Ki [6]: 1860 nM
6 | O=C(Cc1ccc(Cl)c(Cl)c1)N1CCCC[C@@H]1CN1CCCC1 | 17.5 mg/kg | 7110 nM | 15.4 nM | 
7 | CC(C1CCCCN1C(=O)Cc1ccc(Cl)c(Cl)c1)N(C)C (stereo in doubt; 38) |  |  | 1000 nM | Protection [4]: 0%; Ki [8]: > 10000 nM
8 | CCN(CC)CC1CCCCN1C(=O)Cc1ccc(Cl)c(Cl)c1 (configuration not stated) | 0.77 mg/kg | 5000 nM | 1.28 nM | 
9 | O=C(Cc1ccc(Cl)cc1)N1CCCCC1CN1CCCC1 (configuration not stated) | 0.84 mg/kg | 5910 nM | 1.68 nM | 
10 | CN(C)C[C@@H]1CCCCN1C(=O)Cc1ccc(Cl)c(Cl)c1 | 0.87 mg/kg | 2160 nM | 0.7 nM | 
11 | CN1CCCC1C1CCCCN1C(=O)Cc1ccc(Cl)c(Cl)c1 (stereo in doubt; 42) |  | 864 nM | 11.7 nM | Protection [4]: 40%
12 | CN(C)CC1CCCCN1C(=O)Cc1ccc(Cl)c(Cl)c1 (configuration not stated) | 0.92 mg/kg |  |  | Ki [5]: 1.36 nM; Ki [6]: 3050 nM
13 | O=C(Cc1ccc([N+](=O)[O-])cc1)N1CCCCC1CN1CCCC1 (configuration not stated) | 0.49 mg/kg |  |  | 
14 | O=C(Cc1ccc(C(F)(F)F)cc1)N1CCCCC1CN1CCCC1 (stereo in doubt; 20) |  | 3520 nM | 0.78 nM | ED50 [1]: 0.2 mg/kg
15 | O=C(Cc1ccc(Cl)c(Cl)c1)N1CCCC[C@H]1CN1CCCC1 | 0.05 mg/kg | 1560 nM | 0.24 nM | ED50 [9]: 0.89 mg/kg
16 | O=C(Cc1ccc(O)cc1)N1CCCCC1CN1CCCC1 (configuration not stated) |  | > 10000 nM | 194 nM | Protection [4]: 0%
17 | CN1CCCC1C1CCCCN1C(=O)Cc1ccc(Cl)c(Cl)c1 (stereo in doubt; 41) | 0.4 mg/kg | 464 nM | 0.33 nM | 
18 | O=C(Cc1ccc(C2CCCCC2)cc1)N1CCCCC1CN1CCCC1 (configuration not stated) |  | 974 nM | 827 nM | Protection [4]: 0%
19 | O=C(Cc1ccc(Br)cc1)N1CCCCC1CN1CCCC1 (configuration not stated) | 0.46 mg/kg | 2980 nM | 0.84 nM | 
20 | CC(C1CCCCN1C(=O)Cc1ccc(Cl)c(Cl)c1)N(C)C (stereo in doubt; 37) | 0.38 mg/kg | 762 nM | 0.6 nM | 
21 | CN1CC[C@]23c4c5ccc(O)c4O[C@H]2[C@@H](O)C=C[C@H]3[C@H]1C5 [MORPHINE] | 2.8 mg/kg |  |  | 
22 | O=C(Cc1ccc(C(F)(F)F)cc1)N1CCCCC1CN1CCCC1 (stereo in doubt; 21) | 0.11 mg/kg | 2340 nM | 0.57 nM | ED50 [9]: 1.17 mg/kg
23 | CC(C)(C)c1ccc(CC(=O)N2CCCCC2CN2CCCC2)cc1 (configuration not stated) | 1 mg/kg |  |  | 
24 | Cc1ccc(CC(=O)N2CCCCC2CN2CCCC2)cc1 (configuration not stated) | 3.88 mg/kg | > 10000 nM | 3.84 nM | 
25 | O=C(Cc1ccc(F)cc1)N1CCCCC1CN1CCCC1 (configuration not stated) | 9.22 mg/kg | > 10000 nM | 15.4 nM | 
26 | O=C(Cc1cccc(C(F)(F)F)c1)N1CCCCC1CN1CCCC1 (configuration not stated) | 0.38 mg/kg | > 10000 nM | 1.07 nM | 
